Data taken from ChEMBL document CHEMBL2069286, “Discovery and biological evaluation of novel 4-amino-2-phenylpyrimidine derivatives as potent and orally active GPR119 agonists” (Bioorg Med Chem, 2012).
The source made the active and inactive calls. No cut-off for these calls is given here.

Assays:
Mus musculus [1] = assay: Antihyperglycemic activity in ICR mouse assessed as reduction in glucose levels at 3 mg/kg, po dosed post overnight fasting by oral glucose tolerance test; assay type: functional; design: scale not given: the % may be the effect or the level left
Outline: (§1)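 Eight-week-old male ICR mice, fasted overnight, dosed orally with compound in 0.5% methylcellulose or vehicle alone. Oral glucose 2 g/kg given 10 min later. Tail-vein blood taken 30 min after glucose, and glucose measured by Glucose CII test.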

[2] = molecular target: T1, Glucose-dependent insulinotropic receptor (Homo sapiens) (UniProt Q8TDV5); assay: Agonist activity at human GPR119 expressed in HEK293 cells assessed as stimulation of cAMP level incubated for 6 hrs by luciferase activity based luminometry; assay type: functional, cell-based
T1 sequence (whole entry): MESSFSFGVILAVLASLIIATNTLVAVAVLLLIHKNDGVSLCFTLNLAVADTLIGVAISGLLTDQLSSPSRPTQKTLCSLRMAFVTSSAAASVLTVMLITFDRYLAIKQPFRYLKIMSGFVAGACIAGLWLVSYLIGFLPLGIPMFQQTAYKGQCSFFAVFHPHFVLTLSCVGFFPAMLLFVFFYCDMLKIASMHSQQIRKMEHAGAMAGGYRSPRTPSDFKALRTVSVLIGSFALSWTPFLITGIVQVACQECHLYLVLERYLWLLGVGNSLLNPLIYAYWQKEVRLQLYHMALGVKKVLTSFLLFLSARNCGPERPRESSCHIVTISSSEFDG
Outline: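 HEK293 cells stably expressing human GPR119 plus pCRE-luciferase reporter; 2.5×10^4 cells/well, overnight at 37 °C in 5% CO₂, then compound (DMSO) at 0.01–10 μM for 6 h. Lysis in 0.2% Triton X-100/PBS pH 7.4, luminometer read of luciferase. Triplicates per concentration. EC = concentration matching the response of reference agonist at 10 μM.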

[3] = molecular target: T1, Glucose-dependent insulinotropic receptor (Homo sapiens); assay: Intrinsic activity at human GPR119 expressed in HEK293 cells assessed as stimulation of cAMP level at 10 uM incubated for 6 hrs by luciferase activity based luminometry relative to 10 uM 2-(2-(4-bromophenyl)-6-methylpyrimidin-4-ylamino)ethanol; assay type: functional, cell-based
Outline: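 Same HEK293 hGPR119/pCRE-luciferase system with 6 h exposure, lysis in 0.2% Triton X-100/PBS and luciferase read, triplicate wells. Test compound at 10 μM; response expressed as % of the luciferase signal given by the reference agonist at 10 μM.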

Cytochrome P450 1A2 = molecular target: T2, Cytochrome P450 1A2 (Homo sapiens, UniProt P05177); assay: Inhibition of CYP1A2; assay type: ADME
T2 sequence (P05177 whole entry): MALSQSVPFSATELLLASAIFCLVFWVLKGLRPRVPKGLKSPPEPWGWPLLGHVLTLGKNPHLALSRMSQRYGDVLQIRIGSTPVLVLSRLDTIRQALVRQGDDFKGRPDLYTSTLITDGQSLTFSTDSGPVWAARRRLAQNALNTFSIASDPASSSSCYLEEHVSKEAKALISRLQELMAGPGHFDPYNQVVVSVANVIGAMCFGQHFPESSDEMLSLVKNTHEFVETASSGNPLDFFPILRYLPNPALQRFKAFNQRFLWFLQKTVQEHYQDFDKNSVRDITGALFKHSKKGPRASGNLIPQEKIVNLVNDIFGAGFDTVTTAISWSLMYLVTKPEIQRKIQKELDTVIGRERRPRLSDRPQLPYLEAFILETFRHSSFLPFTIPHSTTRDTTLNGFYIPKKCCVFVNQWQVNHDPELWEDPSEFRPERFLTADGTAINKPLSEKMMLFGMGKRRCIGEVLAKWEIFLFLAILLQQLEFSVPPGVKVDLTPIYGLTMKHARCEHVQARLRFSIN

Mus musculus [4] = assay: Antihyperglycemic activity in ICR mouse assessed as reduction in glucose levels at 1 mg/kg, po dosed post overnight fasting by oral glucose tolerance test; assay type: functional; design: scale not given: the % may be the effect or the level left; outline: as §1
Mus musculus [5] = assay: Antihyperglycemic activity in ICR mouse assessed as reduction in glucose levels at 10 mg/kg, po dosed post overnight fasting by oral glucose tolerance test; assay type: functional; design: scale not given: the % may be the effect or the level left
Mus musculus [6] = assay: Antidiabetic activity in kk/Ay mouse assessed as reduction in blood glucose at 3 mg/kg, po once daily for week by Glucose cII test; assay type: functional, organism-based; design: dose 3 mg/kg
Outline: (§2)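 Eight-week-old male kk/Ay mice, n = 8 per group, dosed orally once daily for one week at 3 mg/kg, with 0.5% methylcellulose vehicle group. Fed-state tail-vein blood for glucose (Glucose CII), insulin and triglyceride (Triglyceride E-test). Pancreas weighed, homogenized, extracted with acid-ethanol, spun 10 min at 3000 g, supernatant insulin assayed. Mean ± SE; Dunnett's test.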

[7] = Stability in human liver microsomes; assay type: ADME, Microsome; conditions: read-out: Stability
[8] = Tmax in mouse at 3 mg/kg, po; assay type: ADME, organism-based; design: dose 3 mg/kg, route oral; conditions: in vivo
[9] = Tmax in monkey at 3 mg/kg, po; assay type: ADME, organism-based, Macaca mulatta; design: dose 3 mg/kg, route oral; conditions: rhesus monkey, in vivo
[10] = Half life in mouse at 1 mg/kg, iv; assay type: ADME, organism-based; design: dose 1 mg/kg, route intravenous; conditions: in vivo
[11] = Half life in monkey at 1 mg/kg, iv; assay type: ADME, organism-based, Macaca mulatta; design: dose 1 mg/kg, route intravenous; conditions: rhesus monkey, in vivo
[12] = Volume of distribution at steady state in mouse at 1 mg/kg, iv; assay type: ADME, organism-based; design: dose 1 mg/kg, route intravenous; conditions: in vivo, read-out: Vdss
[13] = Volume of distribution at steady state in monkey at 1 mg/kg, iv; assay type: ADME, organism-based, Macaca mulatta; design: dose 1 mg/kg, route intravenous; conditions: rhesus monkey, in vivo, read-out: Vdss
[14] = Total clearance in mouse at 1 mg/kg, iv; assay type: ADME, organism-based; design: dose 1 mg/kg, route intravenous; conditions: in vivo
[15] = Total clearance in monkey at 1 mg/kg, iv; assay type: ADME, organism-based, Macaca mulatta; design: dose 1 mg/kg, route intravenous; conditions: rhesus monkey, in vivo
[16] = Oral bioavailability in mouse at 3 mg/kg; assay type: ADME, organism-based; conditions: in vivo
[17] = Oral bioavailability in monkey at 3 mg/kg; assay type: ADME, organism-based, Macaca mulatta; conditions: rhesus monkey, in vivo
Mus musculus [18] = assay: Antidiabetic activity in kk/Ay mouse assessed as reduction in plasma insulin at 3 mg/kg, po once daily for week; assay type: functional, organism-based; design: dose 3 mg/kg; outline: as §2
Mus musculus [19] = assay: Antidiabetic activity in kk/Ay mouse assessed as reduction in plasma triglyceride level at 3 mg/kg, po once daily for week by Triglyceride E-test; assay type: functional, organism-based; design: dose 3 mg/kg; outline: as §2
Mus musculus [20] = assay: Antidiabetic activity in kk/Ay mouse assessed as improvement in pancreatic insulin level at 3 mg/kg, po once daily for week

Row | SMILES | Activity (Mus musculus [1]) | EC [2] [µM] | Intrinsic activity [3] | IC50 (Cytochrome P450 1A2) [µM] | also measured
1 | Cc1cc(NCCc2ccc[n+]([O-])c2)nc(-c2cc(F)c(Br)cc2F)n1 | 23% | 0.11 | 588% | 7.2 | –
2 | Cc1cc(NCCc2ccc[n+]([O-])c2)nc(-c2ccc(Cl)cc2)n1 | – | 0.7 | 376% | – | –
3 | Cc1cc(NC[C@H](O)CO)nc(-c2ccc(Br)c(F)c2)n1 | – | 2.3 | 257% | – | –
4 | Cc1cc(NCCc2cc[nH]c(=O)c2)nc(-c2cc(F)c(Br)cc2F)n1 | 23% | 0.017 | 1080% | – | –
5 | CCc1cc(NC[C@H](O)CO)nc(-c2ccc(Br)c(F)c2)n1 | – | 0.59 | 283% | 1.6 | Activity (Mus musculus [4]): 16%
6 | Cc1cc(NCCc2cc[nH]c(=O)c2)nc(-c2ccc(Br)c(F)c2)n1 | 10% | 0.021 | 617% | – | –
7 | Cc1cc(NCCc2cc[nH]c(=O)c2)nc(-c2cc(F)c(Cl)cc2F)n1 | 21% | 0.0069 | 722% | – | –
8 | Cc1cc(NC[C@@H](O)CO)nc(-c2ccc(Br)c(F)c2)n1 | – | 1.2 | 346% | 1.7 | –
9 | Cc1cc(NCCc2ccc[n+]([O-])c2)nc(-c2ccc(Br)cc2F)n1 | 19% | 1.5 | 268% | – | –
10 | Cc1cc(NCCc2ccc[n+]([O-])c2)nc(-c2ccc(Cl)c(Cl)c2)n1 | 15% | 0.72 | 430% | – | –
11 | Cc1cc(NCCc2ccc[n+]([O-])c2)nc(-c2ccc(Br)cc2)n1 | inactive | 1.2 | 325% | – | Activity (Mus musculus [5]): 38%
12 | Cc1cc(NCCc2ccc[n+]([O-])c2)nc(-c2ccccc2)n1 | – | – | inactive | – | –
13 | CCc1cc(NC[C@@H](O)CO)nc(-c2cc(F)c(Cl)cc2F)n1 | – | 0.28 | 497% | 35 | Activity (Mus musculus [6]): Active; Activity (Mus musculus [4]): 25%; CLint scaled [7]: < 20 mL/min/kg; Tmax [8]: 6 min; Tmax [9]: 2.2 h; half-life [10]: 2.2 h; half-life [11]: 4.6 h; Vd [12]: 6.9 L/kg; Vd [13]: 4.7 L/kg; clearance [14]: 35.9 mL/min/kg; clearance [15]: 12 mL/min/kg; bioavailability [16]: 86%; bioavailability [17]: 51%; Activity (Mus musculus [18]): Active; Activity (Mus musculus [19]): Active; Activity (Mus musculus [20]): Active
14 | Cc1cc(NCCc2ccc[n+]([O-])c2)nc(-c2ccc(Cl)c(F)c2)n1 | 25% | 0.33 | 450% | – | –
15 | Cc1cc(NCCc2ccc[n+]([O-])c2)nc(-c2cc(F)c(Cl)cc2F)n1 | 27% | 0.21 | 536% | 3.7 | –
16 | CCc1cc(NC[C@@H](O)CO)nc(-c2ccc(Br)c(F)c2)n1 | – | 0.19 | 284% | 1.5 | Activity (Mus musculus [4]): 23%; CLint scaled [7]: 168 mL/min/kg
17 | CCc1cc(NCCc2cc[nH]c(=O)c2)nc(-c2cc(F)c(Cl)cc2F)n1 | 25% | 0.013 | 578% | – | –
18 | Cc1cc(NCCc2ccc[n+]([O-])c2)nc(-c2ccc(Br)c(F)c2)n1 | 30% | 0.22 | 573% | – | –
19 | CCc1cc(NC[C@@H](O)CO)nc(-c2cc(F)c(Br)cc2F)n1 | – | 0.22 | 391% | 25 | Activity (Mus musculus [4]): 19%
20 | CCc1cc(NC[C@@H](O)CO)nc(-c2ccc(Cl)c(F)c2)n1 | – | 0.39 | 266% | 2.1 | Activity (Mus musculus [4]): 24%; CLint scaled [7]: 236 mL/min/kg
21 | Cc1cc(NCCc2ccc[n+]([O-])c2)nc(-c2cc(F)c(Br)c(F)c2)n1 | 15% | 0.34 | 493% | – | –
22 | CCc1ccc(CCOc2ccc(CC3SC(=O)NC3=O)cc2)nc1 (configuration not stated) | – | – | – | – | Activity (Mus musculus [6]): Active; Activity (Mus musculus [18]): Active; Activity (Mus musculus [19]): Active
